Compound activity: PubChem, several laboratories
zfTRPN1 agonist: zebrafish TRPN1 (NompC) channel agonism. actives 0.18% (n = 220,000). HEK293 zebrafish TRPN1-YFP, Fluo-8 calcium fluorescence; 100% = response to 87 µM carbachol. activation, % at 3 µM;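 active = activation above its plate's cutoff, the mean activation of test wells on that plate plus 3 SD, cut at about 19% in these data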;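 also: 0% = DMSO alone and 100% = 87 µM carbachol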
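System: zebrafish TRPN1-YFP in HEK293 cells / Dosing: 3 µM single point / Timing: dye loading 1 h at 37 °C, then 30 min room temperature / Signal: Fluo-8 calcium fluorescence, excitation 470-495 nm, emission 515-575 nm / Read-out basis: percent activation from peak over basal fluorescence ratio, control-normalized / Control set: high carbachol 87 µM, low DMSO alone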
TRPML3 ag: agonists of human TRPML3 channel; HEK293 TRPML3-YFP, Fluo-8 calcium fluorescence; 100% = the carbachol control signal; activation, % at 3 µM; actives 0.29% (n = 220,000);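 active = activation above its plate's cutoff, the mean activation of the plate's test wells plus 3 SD, cut at about 12% in these data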;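 also: 0% = DMSO only wells and 100% = carbachol wells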
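system = HEK293 cells stably carrying human TRPML3-YFP | doses = one concentration, 3 µM nominal, 0.3% DMSO | timing = dye loading 1 h 37 °C then 30 min ambient, 125 s read | detection = Fluo-8 calcium dye fluorescence, ex 470-495, em 515-575 nm | benchmarks = high control carbachol 87 µM, low control DMSO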
OXTR ag: agonists of human oxytocin receptor; AID 2435; activation, % at 3 µM; CHO-OTR cells, Fluo-8 calcium fluorescence; normalized: DMSO 0%, oxytocin 100%; actives 0.32% (n = 320,000); P30559;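 active = activation above the mean of all tested compounds plus 3 SD, cutoff set per screening run, cut at about 20% in these data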;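 also: peak over basal fluorescence ratio from a 100 s FLIPR kinetic read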
OXTR potentiate: potentiators of human oxytocin receptor; P30559; CHO-OTR cells, Fluo-8 calcium fluorescence, potentiator mode; 0% = oxytocin EC15, 100% = EC100; activation, % at 3 µM; actives 0.061% (n = 320,000); AID 2445;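 active = activation above that plate's cutoff, the mean activation of tested compounds plus 3 SD, cut at about 6.6% in these data, passing the limit was not always enough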;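 also: 100% uses oxytocin at 75 nM as the full agonist control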
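Assay system: CHO cell line stably expressing human OTR | Also added: Oxytocin at about EC15, sub-maximal agonist stimulus | Times: Compound 6 min at room temperature before oxytocin, 100 s read | Measured by: Fluo-8 intracellular calcium fluorescence, ex 470-495, em 515-575 nm | Controls: EC15 oxytocin alone as 0%, 75 nM oxytocin as 100%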
CRFBP-R2 agonist: agonists of human CRF-binding protein/CRF-R2 receptor complex; HEK293 CRF-R2/CRF-BP, calcium dye fluorescence (FLIPR); percent of saturating CRF peptide response; activation, % at 13.2 µM; actives 0.46% (n = 350,000);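 active = activation of at least 50%, plus an integration ratio under a set limit after plate pattern correction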;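 also: plate controls were neutral control wells without compound for no effect and CRF at EC100 for full effect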
V1R ag counter: counter-screen for oxytocin receptor agonists: human V1a receptor agonists; P37288; CHO-V1R cells, Fluo-8 calcium fluorescence, agonist mode; 0% DMSO, 100% 3 nM vasopressin; activation, % at 3 µM; actives 0.25% (n = 320,000); AID 2797;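 active = activation above the mean activation of all tested compounds plus 3 SD, per screening run, cut at about 20% in these data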;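 also: signal is peak over basal fluorescence ratio across a 100 second FLIPR read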
Target sequence (P37288 whole entry, looked up): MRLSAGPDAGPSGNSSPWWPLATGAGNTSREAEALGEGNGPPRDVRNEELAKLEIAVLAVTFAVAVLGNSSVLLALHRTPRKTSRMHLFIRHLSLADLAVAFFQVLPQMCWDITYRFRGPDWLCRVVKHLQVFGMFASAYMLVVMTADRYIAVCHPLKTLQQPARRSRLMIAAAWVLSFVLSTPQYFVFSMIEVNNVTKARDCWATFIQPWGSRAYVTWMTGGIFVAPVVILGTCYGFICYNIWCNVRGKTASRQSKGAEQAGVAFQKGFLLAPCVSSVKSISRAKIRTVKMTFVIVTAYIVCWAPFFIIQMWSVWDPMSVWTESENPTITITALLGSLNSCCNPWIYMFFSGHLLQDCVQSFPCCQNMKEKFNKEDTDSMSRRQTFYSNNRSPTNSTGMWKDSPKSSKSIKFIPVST
TRPN1 ag 2: activates zebrafish TRPN1, counter-screen for TRPML3 agonists; HEK293 zebrafish TRPN1-YFP, Fluo-8 calcium fluorescence; scaled: carbachol wells 100%, DMSO wells 0%; activation, % at 3 µM; actives 10% (n = 310); shares compounds with TRPML3 ag;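 active = mean activation over replicates above a set limit taken from the earlier TRPN1 channel primary screen, cut at about 19% in these data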;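 also: 100% = carbachol and 0% = 0.3% DMSO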
TRPML3 confirm: human TRPML3 agonism, confirmation; HEK293 TRPML3-YFP, Fluo-8 calcium fluorescence; 100% set by carbachol, 0% by DMSO; shares compounds with TRPML3 ag; actives 80% (n = 310); activation, % at 3 µM; AID 1526;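 active = activation above a set limit derived from the earlier primary screen, cut at about 12% in these data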
* = called active by the depositor; / = no result given. The list is not random: actives were taken first. Their share in the collection is about 0.85%.

SMILES	zfTRPN1 agonist	TRPML3 ag	OXTR ag	OXTR potentiate	CRFBP-R2 agonist	V1R ag counter	TRPN1 ag 2	TRPML3 confirm
O=S(=O)(c1ccc2ccccc2c1)N1CCCCCC1	-1.7	80.5*	-1.6	-10.2	-1.7	-1.3	0.1	62.4*
COc1ccccc1C1(CC(=O)N2CCCCC2)CCOC(C(C)C)C1 (configuration not stated)	-0.1	13.6*	-2.3	-2.7	1.0	-2.1	-1.4	10.9
O=C(c1ccccc1NS(=O)(=O)c1ccc(F)cc1)N1CCCCC1	/	/	-1.0	0.1	1.7	1.2	/	/
CN(C)Cc1c(O)ccc2ccccc12	-2.2	1.0	1.5	-1.6	0.0	-0.2	/	/
CCC(C(=O)NCc1ccco1)N(C(=O)CNS(=O)(=O)c1ccc(C)cc1)c1ccccc1F (configuration not stated)	/	/	-1.3	-0.8	-0.7	0.8	/	/
O=C(c1ccc([N+](=O)[O-])cc1)N(Cc1ccc(Cl)cc1Cl)N1C(=O)CCCC1=O	2.0	15.5*	-0.8	-6.0	53.0*	-0.9	1.9	24.6*
O=C(O)c1ccc2oc(=O)c(S(=O)(=O)c3ccc(F)cc3)cc2c1	/	/	0.3	-7.6	5.9	0.8	/	/
COc1ccc(/C=C/c2cccc[n+]2C)c(O)c1	/	/	0.8	-10.3	-1.3	0.5	/	/
O=S(=O)(c1cnc(Cl)c(Br)c1)N1CCc2ccccc21	-2.5	14.2*	0.0	-2.7	-0.1	-0.8	-1.7	50.0*
CCOc1c(S(=O)(=O)N2CCCC2)ccc(Cl)c1Cl	0.0	19.5*	-1.4	-10.8	0.7	-1.4	-0.3	41.1*
CN(C)S(=O)(=O)N1CCN(c2cc(Cl)ccc2Cl)CC1	-1.0	16.2*	-0.5	-11.2	1.0	0.4	-1.9	17.8*
CCn1c(SCC(=O)NC2CCCCC2)nnc1-c1cccnc1	/	/	-0.7	-5.9	-1.0	0.1	/	/
COc1ccc(C2C=C(c3ccccc3)Nc3ncnn32)cc1 (configuration not stated)	-0.4	-0.1	-1.5	0.5	1.3	-1.0	/	/
COc1ccccc1C(=O)CN1C(=O)NC2(CCc3ccccc32)C1=O (configuration not stated)	/	/	0.3	-5.2	-0.9	1.4	/	/
CC(C)c1ccc(S(=O)(=O)N2CCCCC2)cc1	-0.1	14.6*	-0.7	-2.2	-0.2	-1.1	-0.7	14.6*
CC(=O)[C@@]1(O)C(C)CC2C3C=C(C)C4=Cc5c(cnn5-c5ccccc5)C[C@]4(C)C3C(O)C[C@@]21C (some centres not stated)	1.7	0.5	0.3	-2.7	1.6	0.7	/	/
O=C(N[C@@H]1C[C@H]2CC[C@@H]1C2)c1ccco1	/	/	1.9	4.9	0.9	-0.3	/	/
COc1cc(S(=O)(=O)N2CCCCCC2)ccc1Cl	-1.6	44.0*	-2.3	-9.6	1.8	5.4	-1.0	61.5*
O=C1C=C(NNC(=O)c2ccncc2)CC(c2ccccc2)C1 (configuration not stated)	17.8	18.7*	7.0	-13.7	6.7	11.7	0.8	0.1
COc1cc(C)nc(N(Cc2ccccc2)S(=O)(=O)c2ccc(C)cc2)n1	1.2	27.5*	0.6	-5.6	6.2	0.3	-0.1	50.5*
CC1CCCCN1S(=O)(=O)c1ccc(C(=O)Nc2nnc(-c3ccccc3Cl)o2)cc1 (configuration not stated)	0.9	0.5	0.2	-5.0	22.9	0.2	/	/
CC1=CC(C)(C)N(C(=O)CSc2nnc(-c3ccc(C)cc3)o2)c2ccc(C)cc21	-0.5	61.8*	-1.4	-19.6	2.5	0.1	-1.9	48.6*
CC1=C(C)/C(=N\OS(=O)(=O)c2ccc(C)cc2)C=CC1=O	8.0	13.9*	9.2	-10.3	64.1*	1.9	8.9	14.3*
O=S(=O)(c1ccc2ccccc2c1)N1CCCCC1	0.5	15.9*	-2.0	-0.5	1.1	-0.9	0.4	12.3*
